WT yeast gro inh = growth inhibition of WT yeast, mitochondrial fusion screen. mitochondrial fusion phenotypic screen, WT strain. inhibition, % at 10 µM. 190,000 compounds, 2.1% hits. AID 1362; in the data active = inhibition above about 58%; tested in S. cerevisiae
NCF1 inh = blocks human p47phox regulatory protein of NADPH oxidases. p47phox/p22phox peptide binding, fluorescence polarization, 2 h. inhibition, % at 24.7 µM. 220,000 compounds, 0.53% hits;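 active = inhibition above about 30%, limit read from the data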;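 note: 0% = p47phox with labelled peptide and 100% = labelled peptide alone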
Target sequence (P14598 whole entry, looked up): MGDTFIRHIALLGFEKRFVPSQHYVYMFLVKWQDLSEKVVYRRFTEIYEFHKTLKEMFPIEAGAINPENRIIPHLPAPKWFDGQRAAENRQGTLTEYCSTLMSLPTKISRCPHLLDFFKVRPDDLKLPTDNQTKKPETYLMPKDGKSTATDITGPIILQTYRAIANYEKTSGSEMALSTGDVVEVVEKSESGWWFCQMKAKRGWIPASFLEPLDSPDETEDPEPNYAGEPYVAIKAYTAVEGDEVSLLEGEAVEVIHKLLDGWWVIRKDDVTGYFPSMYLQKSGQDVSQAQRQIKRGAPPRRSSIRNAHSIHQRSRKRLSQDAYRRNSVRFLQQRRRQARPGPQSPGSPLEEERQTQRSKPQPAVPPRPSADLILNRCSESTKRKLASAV
Hck-Nef inh = inhibitors of human Hck kinase activated by Nef; Recombinant Hck-YEEI plus Nef, Z-Lyte FRET kinase assay; inhibition, % at 20 µM; AID 463187; 220,000 compounds, 0.68% hits;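 active = Hck-Nef kinase inhibition above about 50%, limit read from the data; inactive = inhibition below that limit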;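 note: 0% = DMSO with Hck plus Nef and 100% = Hck alone without Nef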
Arbovirus anti = blocks arbovirus infection | arbovirus infection cell-based antiviral screen | inhibition, % at 10 µM | 200,000 compounds, 0.37% hits | AID 1251; in the data active = inhibition above about 30%
Calb biofilm kill = mixtures killing C. albicans biofilm | AID 1242 | inhibition, % at 7.6 µM | 120,000 compounds, 0.02% hits | C. albicans biofilm persisters + clotrimazole, fluorescence viability; primary screen in compound mixtures of four per well;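 note: compounds exposed to preformed 24 h biofilms for 48 h; 0% = untreated biofilm control and 100% = clotrimazole plus chlorhexidine kill blank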
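System: C. albicans CAF4-2 wild-type biofilms; Medium: RPMI/MOPS medium, pH 7.0; Reagent: Clotrimazole, 50 µg/mL; Times: biofilm formation 24 h, compound exposure 48 h, 37 °C; Detection: 2-h Alamar Blue fluorescence, 535/590 nm excitation/emission; Evaluation: percent inhibition of biofilm viability.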
RAM network inh = blocks the yeast RAM network; AID 868; S. cerevisiae dse1pr::URA3 reporter, 5-FOA growth OD615, 2 d; analog-sensitive cbk1-as2 kinase mutant strain; 190,000 compounds, 1.8% hits; inhibition, % at 50 µM;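 active = inhibition above a set limit, 3 SD over mean compound inhibition, cut at about 8.4% in these data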;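 note: 0% = DMSO-only wells with no growth and 100% = 10 µM 1-NA-PP1 full growth; inhibition rescues growth on 5-FOA so higher OD means more RAM inhibition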
RAM efflux-def = RAM network inhibitors in efflux-deficient yeast. shares compounds with RAM network inh. S. cerevisiae efflux-deficient reporter strain, 5-FOA growth OD615, 2 days. max inhibition, %. 1,200 tested, under 10 active. AID 1305; call rule not given here;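 note: plate controls were vehicle for no effect and reference inhibitor for full effect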
An asterisk follows results filed as active; · = no result shown. Compounds with a hit are over-represented: about 4.6% of the library has one in this group of screens.

SMILES	WT yeast gro inh	NCF1 inh	Hck-Nef inh	Arbovirus anti	Calb biofilm kill	RAM network inh	RAM efflux-def
O=C(OCc1ccccc1)c1cccc(-c2nnc(-c3ccccc3)o2)c1	15.3	-7.8	2.2	-0.8	·	12.1*	1.9
COc1ccc(OCc2cccc(C(=O)Nn3cc([N+](=O)[O-])cn3)c2)cc1	35.3	-7.6	-11.0	14.5	22.8	1.0	·
CC1CC2(CCCCC2)Nc2ccc3ccccc3c21 (centres undefined)	44.5	-3.9	12.7	-1.7	0.9	3.5	·
CCOC(=O)c1c(-c2ccccc2)csc1NC(=O)CSc1ccccc1	-8.3	-3.0	7.3	12.5	2.7	13.3*	4.1
Cc1ccc(NS(=O)(=O)c2ccc(-c3csc(C)n3)s2)c(C)c1	·	-21.0	15.6	·	16.0	·	·
CC(C)S(=O)(=O)C1=NSC2=NC(=O)/C(=C\c3ccc(-c4ccccc4)o3)C(=N)N21	17.1	-62.5	3.1	33.1*	24.8	14.1*	4.2
Cc1cc(C)c(S(=O)(=O)NCc2ccc3c(c2)cc(C)n3C)c(C)c1	-9.3	-5.0	0.4	-21.2	·	13.7*	2.3
O=C(NCCn1cc(SCc2ccccc2)c2ccccc21)c1ccccc1F	37.9	-12.4	-2.5	-23.6	11.2	15.3*	2.5
CCOC(=O)c1cc2oc(C(c3nnnn3C3CCCCC3)N3CCOCC3)cc2[nH]1 (centres undefined)	5.7	-9.8	2.7	12.2	·	2.3	·
CCCCOc1ccc(/C=C2/Sc3ccccc3C2=O)cc1	40.5	-47.0	-3.0	1.1	·	16.6*	5.1
Cc1cc2c(cc(C(=O)NCCCN3CCOCC3)n2Cc2ccc(Cl)cc2)o1	7.4	-8.8	2.2	-11.9	·	-0.5	·
C=CCn1c(C)cc(C(=O)CSc2nnc(NCc3ccccc3)s2)c1C	13.2	-45.8	2.7	-9.5	·	14.2*	1.5
COc1ccc(-n2c(C)cc(/C=C3/SC(=S)N(C)C3=O)c2C)cc1	28.0	-53.5	3.0	-9.9	15.6	3.3	·
Cc1cccc(NC(=O)C2CCCN2C(=O)Oc2ccccc2)c1C (centres undefined)	-16.3	-6.7	7.3	9.3	15.2	12.3*	1.1
CCOCCCNC(=S)N1CCCN(c2nc3c(C)c(C)ccc3cc2C#N)CC1	73.8*	-27.5	17.9	1.1	8.3	21.9*	7.1
O=C(c1cnc(-c2ccc(Cl)cc2)s1)c1ccc(Cl)cc1Cl	73.1*	6.9	-0.1	-7.1	·	14.8*	2.6
COc1ccccc1OCC(=O)N(Cc1nc(-c2ccccc2)no1)C1CCCCC1	60.9*	-17.9	1.0	-26.1	·	12.9*	2.5
COc1ccc(/C=N/OCC(=O)NC(c2ccccc2)c2ccccc2)cc1OC	-2.8	-9.9	4.1	7.7	5.1	2.6	·
CCOC(=O)CCCSc1nc(-c2ccc3c(c2)OCO3)cc(C(F)(F)F)c1C#N	-0.6	-13.5	7.8	-2.8	14.7	14.1*	1.9
CCN(CC)C(=O)C(=O)c1cccn1-c1cccc(OC)c1C#N	-9.4	4.4	1.9	0.2	12.7	2.0	·
S=c1[nH]nc(COc2ccccc2)n1/N=C/C=C/c1ccco1	·	-8.1	-18.7	·	5.5	·	·
CC(C)CC1=NN2C(=N)/C(=C\c3coc4ccccc4c3=O)C(=O)N=C2S1	14.9	-41.0	23.7	40.9*	6.0	13.8*	1.5
COc1ccc2[nH]c3c(=O)n(/N=C/[C@H]4C(C)C=C(C)CC4C)c(=O)[nH]c3c2c1 (some centres undefined)	-19.7	6.6	8.1	-19.9	-10.4	1.4	·
CCOC(=O)c1cc(C(C)C)sc1NC(=O)COC(=O)CCS(=O)(=O)c1ccccc1	10.1	-22.8	3.6	-8.0	13.0	12.8*	2.2
COc1ccc(C)cc1S(=O)(=O)N(C)CC(=O)N1CCN(c2ccccc2)CC1	12.1	-8.2	22.4	9.2	7.3	1.2	·
SMILES	WT yeast gro inh	NCF1 inh	Hck-Nef inh	Arbovirus anti	Calb biofilm kill	RAM network inh	RAM efflux-def
Clc1ccc(-c2csc(N3CCC(c4ccccc4)C3)n2)cc1 (centres undefined)	-3.7	-15.8	2.1	5.3	·	13.5*	6.6
COc1cc(SC)ccc1C(=O)NCc1ccc(C)cc1	14.4	-4.2	-0.1	-9.7	·	-1.1	·
COC(=O)c1ccc(-c2ncc(-c3cccc4ccccc34)o2)cc1	7.0	-8.6	23.2	-15.3	18.7	13.1*	1.8
CN(C)CCNC=C(C(=O)Nc1ccc(Cl)cc1Cl)C(=O)Nc1ccc(Cl)cc1Cl	97.5*	-18.9	0.1	-6.2	·	9.0*	·
CC1Cc2ccccc2N1S(=O)(=O)c1cccc(C(=O)N2CC(=O)Nc3ccccc32)c1 (centres undefined)	·	-2.2	3.2	·	20.6	·	·
CON/C=C(\C=Nc1ccc(Cl)cc1Cl)c1ncc(C(F)(F)F)cc1Cl	-14.4	-14.9	2.8	-15.6	·	12.6*	3.0
CCOc1c(Cl)cc(CNCc2ccccn2)cc1OC	-22.4	2.1	15.7	0.4	7.5	1.8	·
CCCCN(CCCC)C(=O)c1sc2nc(N3CCOCC3)c3c(c2c1N)CCCC3	·	-2.5	12.6	·	15.7	·	·
CCC(C(=O)Nc1ccsc1C(=O)OC)c1ccccc1 (centres undefined)	-7.2	-7.5	-9.0	-1.1	14.1	17.1*	2.9
CCOC(=O)c1c(NC(=O)CSc2nnnn2-c2ccc(OC)cc2)sc(C)c1C	-3.9	-44.5	-1.7	-2.5	·	12.5*	2.2
CC(C)(C)C(=O)COC(=O)C1CC(=O)N(c2ccccc2)C1 (centres undefined)	8.3	8.9	12.0	-1.4	12.6	0.9	·
O=C(CSc1nc2cccnc2n1Cc1ccccc1)NC1CCCCC1	1.6	-6.3	9.4	-7.0	21.2	1.8	·
C/C(CC1CC2=C(CC1(C)C)C(C)(C)CCC2)=N\NC(N)=S (centres undefined)	76.0*	-2.3	-1.8	-18.2	·	13.2*	1.1
CCc1ccc(OCC(=O)N2c3ccccc3CCc3ccccc32)cc1	80.6*	-7.2	2.6	-12.4	14.0	17.6*	6.0
O=C(Cn1ccc(C(F)(F)F)n1)N/N=C/c1ccc(N2CCOCC2)cc1	8.6	-9.4	-3.1	-1.4	15.3	0.6	·
Cc1cccc(C2(c3cccc(C)c3)CC2C(=O)NCC2CCCO2)c1 (centres undefined)	-1.4	-3.1	-3.7	-5.2	13.5	0.0	·
CCOC(=O)CC(NC(=O)C1c2ccccc2Oc2ccccc21)c1ccccc1Cl (centres undefined)	-8.8	-4.8	3.0	-10.1	16.1	4.0	·
Cc1ccc(/C=C(\NC(=O)c2ccccc2)C(=O)NCCc2ccccn2)o1	-3.6	-4.6	2.3	3.9	-0.5	0.9	·

High-throughput results deposited in PubChem BioAssay by several laboratories.
